{
  "source": "ChEMBL document CHEMBL4689842",
  "about": "“EUbOPEN Chemogenomics Library wave 1” (2021)",
  "system": "Fibroblast",
  "assay": "Multiplex assay against human fibroblast",
  "type": "toxicity, cell-based",
  "in_short": "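Compound was added to live cells that had been stained at seeding with Hoechst33342, BioTracker Green Microtubule Cytoskeleton Dye, MitoTracker Red and Annexin V Alexa Fluor 680, and imaging followed on a CQ1 microscope at 37°C and 5% CO2. CellPathfinder machine-learning gating divided cells into Hoechst high-intensity objects or normal cells, normal cells into healthy, pyknosed or fragmented nuclei, and pyknosed cells into mitotic or apoptotic. Tubulin, mitochondrial-mass and membrane-permeability phenotypes are per cents of healthy-nucleus cells.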",
  "key": {"[1]": {"settings": "12 h, 1 µM, compound concentration 1 uM, replicate 1"}, "[2]": {"settings": "12 h, 1 µM, compound concentration 1 uM, replicate 2"}, "[3]": {"settings": "12 h, 10 µM, compound concentration 10 uM, replicate 1"}, "[4]": {"settings": "12 h, 10 µM, compound concentration 10 uM, replicate 2"}, "[5]": {"settings": "24 h, 1 µM, compound concentration 1 uM, replicate 1"}, "[6]": {"settings": "24 h, 1 µM, compound concentration 1 uM, replicate 2"}, "[7]": {"settings": "24 h, 10 µM, compound concentration 10 uM, replicate 1"}, "[8]": {"settings": "24 h, 10 µM, compound concentration 10 uM, replicate 2"}},
  "data": [
    {"smiles": "CNC(=O)c1ccc(Nc2nc(OC3CCCC3)c3c(-c4ccc5nc(C)oc5c4)c[nH]c3n2)c(OC)c1", "values": [
      {"measurement": "Population Apoptotic (%)", "setting": "[1]", "result": 69, "unit": "%"},
      {"measurement": "Population Fragmented Nuclei (%)", "setting": "[1]", "result": 29, "unit": "%"},
      {"measurement": "Population Healthy Nuclei (%)", "setting": "[1]", "result": 53, "unit": "%"},
      {"measurement": "Population Hoechst High Intensity Objects (%)", "setting": "[1]", "result": 10, "unit": "%"},
      {"measurement": "Population Membrane Permeable-Phenotype (%)", "setting": "[1]", "result": 46, "unit": "%"},
      {"measurement": "Population Mitochondria Different-Phenotype (%)", "setting": "[1]", "result": 5, "unit": "%"},
      {"measurement": "Population Mitotic Cells (%)", "setting": "[1]", "result": 30, "unit": "%"},
      {"measurement": "Population Normal (%)", "setting": "[1]", "result": 89, "unit": "%"},
      {"measurement": "Population Pyknosed Nuclei (%)", "setting": "[1]", "result": 17, "unit": "%"},
      {"measurement": "Population Tubulin-Different-Phenotype (%)", "setting": "[1]", "result": 80, "unit": "%"},
      {"measurement": "Total Cell Count", "setting": "[1]", "result": 237},
      {"measurement": "Population Apoptotic (%)", "setting": "[2]", "result": 33, "unit": "%"},
      {"measurement": "Population Fragmented Nuclei (%)", "setting": "[2]", "result": 60, "unit": "%"},
      {"measurement": "Population Healthy Nuclei (%)", "setting": "[2]", "result": 34, "unit": "%"},
      {"measurement": "Population Hoechst High Intensity Objects (%)", "setting": "[2]", "result": 33, "unit": "%"},
      {"measurement": "Population Membrane Permeable-Phenotype (%)", "setting": "[2]", "result": 45, "unit": "%"},
      {"measurement": "Population Mitochondria Different-Phenotype (%)", "setting": "[2]", "result": 9, "unit": "%"},
      {"measurement": "Population Mitotic Cells (%)", "setting": "[2]", "result": 66, "unit": "%"},
      {"measurement": "Population Normal (%)", "setting": "[2]", "result": 66, "unit": "%"},
      {"measurement": "Population Pyknosed Nuclei (%)", "setting": "[2]", "result": 4, "unit": "%"},
      {"measurement": "Population Tubulin-Different-Phenotype (%)", "setting": "[2]", "result": 86, "unit": "%"},
      {"measurement": "Total Cell Count", "setting": "[2]", "result": 96},
      {"measurement": "Population Apoptotic (%)", "setting": "[3]", "result": 77, "unit": "%"},
      {"measurement": "Population Fragmented Nuclei (%)", "setting": "[3]", "result": 33, "unit": "%"},
      {"measurement": "Population Healthy Nuclei (%)", "setting": "[3]", "result": 50, "unit": "%"},
      {"measurement": "Population Hoechst High Intensity Objects (%)", "setting": "[3]", "result": 14, "unit": "%"},
      {"measurement": "Population Membrane Permeable-Phenotype (%)", "setting": "[3]", "result": 14, "unit": "%"},
      {"measurement": "Population Mitotic Cells (%)", "setting": "[3]", "result": 22, "unit": "%"},
      {"measurement": "Population Normal (%)", "setting": "[3]", "result": 85, "unit": "%"},
      {"measurement": "Population Pyknosed Nuclei (%)", "setting": "[3]", "result": 16, "unit": "%"},
      {"measurement": "Population Tubulin-Different-Phenotype (%)", "setting": "[3]", "result": 26, "unit": "%"},
      {"measurement": "Total Cell Count", "setting": "[3]", "result": 194},
      {"measurement": "Population Apoptotic (%)", "setting": "[4]", "result": 33, "unit": "%"},
      {"measurement": "Population Fragmented Nuclei (%)", "setting": "[4]", "result": 60, "unit": "%"},
      {"measurement": "Population Healthy Nuclei (%)", "setting": "[4]", "result": 27, "unit": "%"},
      {"measurement": "Population Hoechst High Intensity Objects (%)", "setting": "[4]", "result": 40, "unit": "%"},
      {"measurement": "Population Membrane Permeable-Phenotype (%)", "setting": "[4]", "result": 30, "unit": "%"},
      {"measurement": "Population Mitochondria Different-Phenotype (%)", "setting": "[4]", "result": 7, "unit": "%"},
      {"measurement": "Population Mitotic Cells (%)", "setting": "[4]", "result": 66, "unit": "%"},
      {"measurement": "Population Normal (%)", "setting": "[4]", "result": 59, "unit": "%"},
      {"measurement": "Population Pyknosed Nuclei (%)", "setting": "[4]", "result": 12, "unit": "%"},
      {"measurement": "Population Tubulin-Different-Phenotype (%)", "setting": "[4]", "result": 23, "unit": "%"},
      {"measurement": "Population Apoptotic (%)", "setting": "[5]", "result": 67, "unit": "%"},
      {"measurement": "Population Fragmented Nuclei (%)", "setting": "[5]", "result": 36, "unit": "%"},
      {"measurement": "Population Healthy Nuclei (%)", "setting": "[5]", "result": 41, "unit": "%"},
      {"measurement": "Population Hoechst High Intensity Objects (%)", "setting": "[5]", "result": 10, "unit": "%"},
      {"measurement": "Population Membrane Permeable-Phenotype (%)", "setting": "[5]", "result": 26, "unit": "%"},
      {"measurement": "Population Mitochondria Different-Phenotype (%)", "setting": "[5]", "result": 11, "unit": "%"},
      {"measurement": "Population Mitotic Cells (%)", "setting": "[5]", "result": 32, "unit": "%"},
      {"measurement": "Population Normal (%)", "setting": "[5]", "result": 89, "unit": "%"},
      {"measurement": "Population Pyknosed Nuclei (%)", "setting": "[5]", "result": 22, "unit": "%"},
      {"measurement": "Population Tubulin-Different-Phenotype (%)", "setting": "[5]", "result": 79, "unit": "%"},
      {"measurement": "Total Cell Count", "setting": "[5]", "result": 265},
      {"measurement": "Population Apoptotic (%)", "setting": "[6]", "result": 100, "unit": "%"},
      {"measurement": "Population Fragmented Nuclei (%)", "setting": "[6]", "result": 62, "unit": "%"},
      {"measurement": "Population Healthy Nuclei (%)", "setting": "[6]", "result": 35, "unit": "%"},
      {"measurement": "Population Hoechst High Intensity Objects (%)", "setting": "[6]", "result": 35, "unit": "%"},
      {"measurement": "Population Membrane Permeable-Phenotype (%)", "setting": "[6]", "result": 19, "unit": "%"},
      {"measurement": "Population Mitochondria Different-Phenotype (%)", "setting": "[6]", "result": 19, "unit": "%"},
      {"measurement": "Population Mitotic Cells (%)", "setting": "[6]", "result": 0, "unit": "%"},
      {"measurement": "Population Normal (%)", "setting": "[6]", "result": 64, "unit": "%"},
      {"measurement": "Population Pyknosed Nuclei (%)", "setting": "[6]", "result": 1, "unit": "%"},
      {"measurement": "Population Tubulin-Different-Phenotype (%)", "setting": "[6]", "result": 90, "unit": "%"},
      {"measurement": "Total Cell Count", "setting": "[6]", "result": 92},
      {"measurement": "Population Fragmented Nuclei (%)", "setting": "[7]", "result": 28, "unit": "%"},
      {"measurement": "Population Healthy Nuclei (%)", "setting": "[7]", "result": 52, "unit": "%"},
      {"measurement": "Population Hoechst High Intensity Objects (%)", "setting": "[7]", "result": 23, "unit": "%"},
      {"measurement": "Population Membrane Permeable-Phenotype (%)", "setting": "[7]", "result": 5, "unit": "%"},
      {"measurement": "Population Mitochondria Different-Phenotype (%)", "setting": "[7]", "result": 3, "unit": "%"},
      {"measurement": "Population Normal (%)", "setting": "[7]", "result": 76, "unit": "%"},
      {"measurement": "Population Pyknosed Nuclei (%)", "setting": "[7]", "result": 19, "unit": "%"},
      {"measurement": "Population Tubulin-Different-Phenotype (%)", "setting": "[7]", "result": 19, "unit": "%"},
      {"measurement": "Total Cell Count", "setting": "[7]", "result": 193},
      {"measurement": "Population Apoptotic (%)", "setting": "[8]", "result": 71, "unit": "%"},
      {"measurement": "Population Fragmented Nuclei (%)", "setting": "[8]", "result": 60, "unit": "%"},
      {"measurement": "Population Healthy Nuclei (%)", "setting": "[8]", "result": 25, "unit": "%"},
      {"measurement": "Population Hoechst High Intensity Objects (%)", "setting": "[8]", "result": 40, "unit": "%"},
      {"measurement": "Population Membrane Permeable-Phenotype (%)", "setting": "[8]", "result": 7, "unit": "%"},
      {"measurement": "Population Mitochondria Different-Phenotype (%)", "setting": "[8]", "result": 7, "unit": "%"},
      {"measurement": "Population Mitotic Cells (%)", "setting": "[8]", "result": 28, "unit": "%"},
      {"measurement": "Population Normal (%)", "setting": "[8]", "result": 60, "unit": "%"},
      {"measurement": "Population Pyknosed Nuclei (%)", "setting": "[8]", "result": 13, "unit": "%"},
      {"measurement": "Population Tubulin-Different-Phenotype (%)", "setting": "[8]", "result": 23, "unit": "%"},
      {"measurement": "Total Cell Count", "setting": "[8]", "result": 85}
    ]}
  ]
}
